PubChem BioAssay AID449761 (Broad Institute, 2010)
Records with an inconclusive call do not appear. Calls of active or inactive are those of the source.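 Rule for the calls: active = compounds raising caspase signal with fitted AC50 no more than tenfold above the top tested dose; inconclusive = flat curve at 30 to 70% activity, or unusable fit; inactive = the rest.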

Test system: MEF WT non-primed, caspase-Glo luminescence, 3 h
Test: caspase activation in non-primed cells, dose response, counter-screen for Bcl2-A1 inhibitor project, cell-based, caspase-Glo luminescence, 3 h (AID 449761)
How it was run: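 Test system – Non-primed wild-type MEF cells · Timing – 3 h compound at 37 °C, 1 h detection at room temperature · Technique – CaspaseGlo luminescence, reagent diluted 1:1 in 50 mM HEPES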

**Q.** `CC(CCc1ccccc1)NC(=O)c1ccc(NC(=O)c2ccccc2)cc1` (centres undefined) was tested. Which AC50 did it give?
**A.** 27.7 µM

**Q.** How did the AC50 turn out when `Cc1ccc(C2(c3ccc(C)cc3)CC2C(=O)Nc2ccc([N+](=O)[O-])cc2O)cc1` (centres undefined) was run?
**A.** > 35 µM (inactive)

**Q.** Which AC50 does the source give for `Cc1cc(C)cc(Cn2ncc(Cl)c(Cl)c2=O)c1` here?
**A.** > 35 µM (inactive)

**Q.** Which AC50 does the source give for `O=C(NC1CCCCC1)C(c1ccc(F)cc1)N(CCc1ccccc1)C(=O)CN1C(=O)c2ccccc2S1(=O)=O` (centres undefined) here?
**A.** 19.6 µM

**Q.** With `O=C1/C(=C\c2c(NCCOCCO)nc3ccccn3c2=O)SC(=S)N1Cc1ccco1` as the molecule, how does the AC50 read?
**A.** > 35 µM (inactive)

**Q.** With `CC(C)c1cccc(-c2ccc3c(c2)S(=O)(=O)c2cccc(C(=O)NCc4ccccc4Cl)c2C3=O)c1` as the molecule, how does the AC50 read?
**A.** > 35 µM (inactive)

**Q.** `COc1cc(C(=O)Nc2cc3c(cc2N2CCCCC2)n(C)c(=O)n3C)cc(OC)c1OC` was tested. Which AC50 did it give?
**A.** > 35 µM (inactive)

**Q.** For `Cc1ccc(-c2nc(NC(=O)c3nn(C)cc3[N+](=O)[O-])sc2C)cc1`, which AC50 is on record?
**A.** 5.96 µM

**Q.** Which AC50 does the source give for `NC(=S)c1cn(C2OC(CO)C(O)C2O)c2ncnc(N)c12` (centres undefined) here?
**A.** > 35 µM (inactive)

**Q.** `Cc1ccc2c(c1)C(=O)C(=O)N2Cc1ccc(Br)cc1` was tested. Which AC50 did it give?
**A.** > 35 µM (inactive)

**Q.** Which AC50 does the source give for `O=C(/C=C/c1ccc(F)cc1)NC(=S)Nc1ccccc1C(=O)NC1CCCCC1` here?
**A.** > 35 µM (inactive)

**Q.** How did the AC50 turn out when `COc1ccc(C2C(O)C(c3c[nH]c4ccccc34)=NN2C(=O)CCl)cc1` (centres undefined) was run?
**A.** 36.1 µM

**Q.** With `COc1ccccc1-c1cc(C(F)(F)F)nc(S(=O)(=O)CCCC(=O)N2CCOCC2)n1` as the molecule, how does the AC50 read?
**A.** 8.99 µM

**Q.** For `Cc1cccc(Nc2nc(N)c([N+](=O)[O-])c(N3CCCC(C)C3)n2)c1` (centres undefined), which AC50 is on record?
**A.** > 35 µM (inactive)

**Q.** How did the AC50 turn out when `CC(=O)[C@]1(O)Cc2c(O)c3c(c(O)c2[C@@H](O[C@H]2C[C@H](N)[C@H](O)[C@H](C)O2)C1)C(=O)c1ccccc1C3=O` was run?
**A.** > 35 µM (inactive)

**Q.** With `CCOC(=O)COc1ccccc1/C=C\[N+](=O)[O-]` as the molecule, how does the AC50 read?
**A.** 12.2 µM

**Q.** For `CC(C)(C)C1CCc2onc(C(=O)Nc3cccc(O)c3)c2C1` (centres undefined), which AC50 is on record?
**A.** > 35 µM (inactive)

**Q.** `CCCCCCCC/C=C\CCCCCCCC(=O)NCCc1ccc(O)c(O)c1` was tested. Which AC50 did it give?
**A.** 14 µM

**Q.** With `CC1=NNC(=O)/C1=C\c1cn(-c2ccccc2)nc1-c1cccs1` as the molecule, how does the AC50 read?
**A.** 14.3 µM

**Q.** Which AC50 does the source give for `COc1ccc(NC(=O)c2cccc3c2C(=O)c2ccc(-c4ccc(F)cc4OCc4ccccc4)cc2S3(=O)=O)cc1` here?
**A.** > 35 µM (inactive)

**Q.** `COc1ccc(OC[C@@H](O)CNC(=O)c2cccc3c2C(=O)c2ccc(-c4ccc(F)cc4OCc4ccccc4)cc2S3(=O)=O)cc1` was tested. Which AC50 did it give?
**A.** > 35 µM (inactive)

**Q.** With `CC(C)(C)c1ccc2c(c1)OC(C(=O)N/N=C\c1ccc[nH]1)CO2` (centres undefined) as the molecule, how does the AC50 read?
**A.** > 35 µM (inactive)

**Q.** With `O=C(c1ccc(COc2ccc3ccccc3c2)o1)N1N=C(C(F)F)CC1(O)C(F)F` (centres undefined) as the molecule, how does the AC50 read?
**A.** > 35 µM (inactive)

**Q.** With `N#C/C(=C\c1ccc(OCc2ccccc2)cc1)C(=O)Nc1nc2c(s1)CCN(Cc1ccccc1)C2` as the molecule, how does the AC50 read?
**A.** > 35 µM (inactive)

**Q.** How did the AC50 turn out when `O=c1c(Cl)c(Cl)cnn1Cc1ccccc1Cl` was run?
**A.** > 35 µM (inactive)

**Q.** For `CCOC(=O)/C=c1\s/c(=C\c2ccc(C(=O)OC)cc2)c(=O)n1CC(=O)Nc1ccccc1`, which AC50 is on record?
**A.** > 35 µM (inactive)

**Q.** `O=C(NC[C@H]1CCCO1)c1cccc2c1C(=O)c1ccc(-c3ccc(F)cc3OCc3ccccc3)cc1S2(=O)=O` was tested. Which AC50 did it give?
**A.** > 35 µM (inactive)

**Q.** How did the AC50 turn out when `CC1CC(C)CN(C(=O)c2ccc(-c3ccc([N+](=O)[O-])cc3)o2)C1` (centres undefined) was run?
**A.** > 35 µM (inactive)

**Q.** For `Nc1nc(F)nc2c1ncn2[C@@H]1O[C@H](CO)[C@@H](O)[C@H]1O`, which AC50 is on record?
**A.** > 35 µM (inactive)

**Q.** How did the AC50 turn out when `CC(C)(C)c1ccc(C(=O)Nc2ccc(O)c3c(=O)cc(-c4cccc(Cl)c4)oc23)cc1` was run?
**A.** > 35 µM (inactive)

**Q.** For `C#CC(=O)N(c1cc(OC)ccc1OC)C(C(=O)NC1CCCC1)c1cccs1` (centres undefined), which AC50 is on record?
**A.** > 35 µM (inactive)

**Q.** `COC(=O)c1ccc2c(c1)C(C)(C)C(/C=C/c1ccc(O)cc1)=[N+]2C` was tested. Which AC50 did it give?
**A.** 14.2 µM

**Q.** `COc1ccc(NC(=S)NC(NC(=O)/C=C/c2ccccc2)C(Cl)(Cl)Cl)cc1` (centres undefined) was tested. Which AC50 did it give?
**A.** > 35 µM (inactive)

**Q.** `COC(=O)CSc1nc(N)c2c3c(sc2n1)C(c1ccccc1)SC(c1ccccc1)C3` (centres undefined) was tested. Which AC50 did it give?
**A.** > 35 µM (inactive)

**Q.** For `COc1ccc(-c2oc(=O)c3cc(OC)c(OC)cc3c2/C=C/c2cccc([N+](=O)[O-])c2)cc1`, which AC50 is on record?
**A.** > 35 µM (inactive)

**Q.** `CC[C@H]1CN2CCc3cc(OC)c(OC)cc3[C@@H]2C[C@@H]1C[C@H]1NCCc2cc(OC)c(OC)cc21` was tested. Which AC50 did it give?
**A.** > 35 µM (inactive)

**Q.** Which AC50 does the source give for `COc1cccc(C(=O)C(C#N)=C(SC)SC)c1` here?
**A.** > 35 µM (inactive)

**Q.** How did the AC50 turn out when `COc1cc(CN2CCN(c3cc(C)ccc3C)CC2)ccc1O` was run?
**A.** > 35 µM (inactive)

**Q.** `COc1ccc2cc(C)c3nnc(SCC(=O)Nc4nc(-c5ccc(F)cc5)cs4)n3c2c1` was tested. Which AC50 did it give?
**A.** 26.2 µM
